# Assay results published in ChEMBL document CHEMBL5705905, “Pharmacological targeting of kinases MST1 and MST2 augments tissue repair and regeneration” (Sci Transl Med, 2016).
# How the values were obtained:
# [1] = target: Dual specificity mitogen-activated protein kinase kinase 7 (Homo sapiens) (UniProt O14733); assay: Inhibition of MKK7 (unknown origin) assessed as remaining activity at 1 uM by Kinome scan method relative to control
# [2] = system: Receptor-type tyrosine-protein kinase FLT3 (Homo sapiens), P36888 [K663Q]; assay: Inhibition of FLT3 K663Q mutant (unknown origin) assessed as remaining activity at 1 uM by Kinome scan method relative to control
# [3] = target: RAC-beta serine/threonine-protein kinase (Homo sapiens) (UniProt P31751); assay: Inhibition of AKT2 (unknown origin) assessed as remaining activity at 1 uM by Kinome scan method relative to control
# In short: (§1)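 Active-site-dependent competition-binding (KINOMEscan) panel of 468 kinases, test compound at 1 μM (from a 10 mM DMSO stock). Read-out is ctrl% = (test signal − positive control signal)/(negative control signal − positive control signal) × 100. DMSO is the negative control (100%) and a control compound is the positive control (0%). Lower ctrl% means tighter binding.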
# [4] = target: Serine/threonine-protein kinase Sgk1 (Homo sapiens) (UniProt O00141); assay: Inhibition of SGK (unknown origin) assessed as remaining activity at 1 uM by Kinome scan method relative to control
# Sequence of Serine/threonine-protein kinase Sgk1 (Homo sapiens) (O00141 whole entry, the tested form may be a part): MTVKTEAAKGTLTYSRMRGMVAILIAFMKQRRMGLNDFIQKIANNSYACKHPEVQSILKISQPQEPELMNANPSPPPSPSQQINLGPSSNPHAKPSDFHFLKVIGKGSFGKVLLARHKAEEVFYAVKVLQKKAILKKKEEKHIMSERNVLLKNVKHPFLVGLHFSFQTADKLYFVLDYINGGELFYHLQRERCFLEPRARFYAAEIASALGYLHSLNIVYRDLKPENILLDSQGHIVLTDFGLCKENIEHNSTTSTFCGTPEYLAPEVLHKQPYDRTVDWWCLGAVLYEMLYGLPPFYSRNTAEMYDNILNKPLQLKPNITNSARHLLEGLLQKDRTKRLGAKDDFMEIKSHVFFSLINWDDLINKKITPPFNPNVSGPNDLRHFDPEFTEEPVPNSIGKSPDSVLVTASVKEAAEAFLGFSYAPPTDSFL
# [5] = target: Ankyrin repeat and protein kinase domain-containing protein 1 (Homo sapiens) (UniProt Q8NFD2); assay: Inhibition of ANKK1 (unknown origin) assessed as remaining activity at 1 uM by Kinome scan method relative to control; in short: as §1
# [6] = system: Tyrosine-protein kinase ABL1 (Homo sapiens), P00519 [F317I]; assay: Inhibition of phosphorylated ABL1 F317I mutant (unknown origin) assessed as remaining activity at 1 uM by Kinome scan method relative to control
# [7] = target: Phosphatidylinositol 5-phosphate 4-kinase type-2 gamma (Homo sapiens) (UniProt Q8TBX8); assay: Inhibition of PIP5K2C (unknown origin) assessed as remaining activity at 1 uM by Kinome scan method relative to control
# [8] = target: Serine/threonine-protein kinase TAO2 (Homo sapiens, UniProt Q9UL54); assay: Binding affinity to TAOK2 (unknown origin) assessed as dissociation constant
# Sequence of Serine/threonine-protein kinase TAO2 (Q9UL54 whole entry): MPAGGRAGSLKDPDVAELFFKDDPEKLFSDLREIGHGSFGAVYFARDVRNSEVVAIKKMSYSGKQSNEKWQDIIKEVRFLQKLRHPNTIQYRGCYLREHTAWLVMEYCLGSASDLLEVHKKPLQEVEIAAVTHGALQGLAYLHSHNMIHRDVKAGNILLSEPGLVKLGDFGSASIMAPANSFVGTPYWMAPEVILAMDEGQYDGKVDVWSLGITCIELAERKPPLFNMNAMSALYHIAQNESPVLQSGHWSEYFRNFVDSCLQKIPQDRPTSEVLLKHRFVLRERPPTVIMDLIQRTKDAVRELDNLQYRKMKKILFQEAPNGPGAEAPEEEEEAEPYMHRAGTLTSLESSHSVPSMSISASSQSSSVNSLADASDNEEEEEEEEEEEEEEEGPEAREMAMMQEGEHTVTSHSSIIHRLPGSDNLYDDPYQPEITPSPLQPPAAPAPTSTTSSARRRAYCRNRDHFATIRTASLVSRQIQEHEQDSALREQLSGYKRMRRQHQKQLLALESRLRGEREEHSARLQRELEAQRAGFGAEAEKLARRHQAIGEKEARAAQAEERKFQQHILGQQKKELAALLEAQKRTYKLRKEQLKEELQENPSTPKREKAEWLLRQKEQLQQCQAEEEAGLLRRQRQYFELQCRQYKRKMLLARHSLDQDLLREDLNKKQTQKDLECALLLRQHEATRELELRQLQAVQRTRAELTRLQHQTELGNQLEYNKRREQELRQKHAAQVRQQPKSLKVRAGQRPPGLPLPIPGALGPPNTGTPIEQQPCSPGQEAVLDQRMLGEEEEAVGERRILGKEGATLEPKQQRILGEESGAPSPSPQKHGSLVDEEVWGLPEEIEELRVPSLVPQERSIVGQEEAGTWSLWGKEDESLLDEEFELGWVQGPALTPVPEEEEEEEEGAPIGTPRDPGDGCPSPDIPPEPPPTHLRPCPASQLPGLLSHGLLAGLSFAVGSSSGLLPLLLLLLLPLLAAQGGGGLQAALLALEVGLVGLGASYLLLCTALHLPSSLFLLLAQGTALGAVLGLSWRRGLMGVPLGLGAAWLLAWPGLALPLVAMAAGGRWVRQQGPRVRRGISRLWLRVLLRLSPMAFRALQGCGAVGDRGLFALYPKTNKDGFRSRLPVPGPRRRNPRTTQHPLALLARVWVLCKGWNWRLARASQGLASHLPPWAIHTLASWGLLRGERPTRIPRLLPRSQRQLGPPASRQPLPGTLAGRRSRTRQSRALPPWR
# [9] = target: Activin receptor type-1 (Homo sapiens) (UniProt Q04771); assay: Inhibition of ACVR1 (unknown origin) assessed as remaining activity at 1 uM by Kinome scan method relative to control; in short: as §1
# Sequence of Activin receptor type-1 (Homo sapiens) (Q04771 whole entry): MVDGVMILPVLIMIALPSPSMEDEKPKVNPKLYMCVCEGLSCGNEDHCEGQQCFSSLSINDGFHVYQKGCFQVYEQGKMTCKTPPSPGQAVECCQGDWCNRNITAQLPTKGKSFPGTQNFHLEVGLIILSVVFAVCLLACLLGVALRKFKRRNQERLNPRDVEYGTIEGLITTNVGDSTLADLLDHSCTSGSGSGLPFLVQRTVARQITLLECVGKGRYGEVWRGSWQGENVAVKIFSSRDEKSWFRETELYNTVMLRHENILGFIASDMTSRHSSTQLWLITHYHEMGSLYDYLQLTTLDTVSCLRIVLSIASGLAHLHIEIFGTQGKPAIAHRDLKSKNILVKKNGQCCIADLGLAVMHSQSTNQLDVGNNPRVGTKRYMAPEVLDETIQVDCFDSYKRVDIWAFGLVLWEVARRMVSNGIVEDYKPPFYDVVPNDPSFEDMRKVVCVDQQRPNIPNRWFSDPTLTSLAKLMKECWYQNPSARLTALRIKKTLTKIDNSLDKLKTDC
# [10] = target: Serine/threonine-protein kinase NIM1 (Homo sapiens) (UniProt Q8IY84); assay: Inhibition of NIM1 (unknown origin) assessed as remaining activity at 1 uM by Kinome scan method relative to control
# Sequence of Serine/threonine-protein kinase NIM1 (Homo sapiens) (Q8IY84 whole entry): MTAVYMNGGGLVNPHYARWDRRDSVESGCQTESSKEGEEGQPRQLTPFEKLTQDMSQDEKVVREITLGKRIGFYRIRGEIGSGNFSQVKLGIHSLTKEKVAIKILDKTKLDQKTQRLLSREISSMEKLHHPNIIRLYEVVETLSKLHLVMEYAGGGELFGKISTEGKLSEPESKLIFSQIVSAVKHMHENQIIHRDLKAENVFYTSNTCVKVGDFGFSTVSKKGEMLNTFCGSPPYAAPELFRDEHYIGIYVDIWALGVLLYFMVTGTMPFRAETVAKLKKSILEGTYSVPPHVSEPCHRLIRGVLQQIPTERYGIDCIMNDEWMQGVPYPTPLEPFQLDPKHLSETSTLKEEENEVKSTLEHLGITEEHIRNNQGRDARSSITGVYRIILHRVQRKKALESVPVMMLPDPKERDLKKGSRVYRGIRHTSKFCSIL
# [11] = target: Atypical kinase COQ8A, mitochondrial (Homo sapiens) (UniProt Q8NI60); assay: Inhibition of ADCK3 (unknown origin) assessed as remaining activity at 1 uM by Kinome scan method relative to control; in short: as §1
# [12] = target: TRAF2 and NCK-interacting protein kinase (Homo sapiens) (UniProt Q9UKE5); assay: Inhibition of TNIK (unknown origin) assessed as remaining activity at 1 uM by Kinome scan method relative to control
# [13] = Acute toxicity in wild-type mouse assessed as CK19-positive cells at 1 mg/kg,ip administrated daily for 2 months and after 2 weeks drug withdrawal by H and E staining based immunohistochemical analysis; type: organism-based; conditions: in vivo, 1460 h
# In short: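 Wild-type mice dosed 1 mg/kg i.p. daily for 2 months (vehicle 0.1% citric acid aqueous solution with 20% Kolliphor HS 15), or dosed and then withdrawn 2 weeks. Liver sections given H&E and IHC for CK19 and BrdU; positive cells counted, n = 3; means ± SD, Student's t test.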
# [14] = target: LIM domain kinase 2 (Homo sapiens) (UniProt P53671); assay: Inhibition of LIMK2 (unknown origin) assessed as remaining activity at 1 uM by Kinome scan method relative to control
# Sequence of LIM domain kinase 2 (Homo sapiens) (P53671 whole entry, looked up, the tested form may be a part): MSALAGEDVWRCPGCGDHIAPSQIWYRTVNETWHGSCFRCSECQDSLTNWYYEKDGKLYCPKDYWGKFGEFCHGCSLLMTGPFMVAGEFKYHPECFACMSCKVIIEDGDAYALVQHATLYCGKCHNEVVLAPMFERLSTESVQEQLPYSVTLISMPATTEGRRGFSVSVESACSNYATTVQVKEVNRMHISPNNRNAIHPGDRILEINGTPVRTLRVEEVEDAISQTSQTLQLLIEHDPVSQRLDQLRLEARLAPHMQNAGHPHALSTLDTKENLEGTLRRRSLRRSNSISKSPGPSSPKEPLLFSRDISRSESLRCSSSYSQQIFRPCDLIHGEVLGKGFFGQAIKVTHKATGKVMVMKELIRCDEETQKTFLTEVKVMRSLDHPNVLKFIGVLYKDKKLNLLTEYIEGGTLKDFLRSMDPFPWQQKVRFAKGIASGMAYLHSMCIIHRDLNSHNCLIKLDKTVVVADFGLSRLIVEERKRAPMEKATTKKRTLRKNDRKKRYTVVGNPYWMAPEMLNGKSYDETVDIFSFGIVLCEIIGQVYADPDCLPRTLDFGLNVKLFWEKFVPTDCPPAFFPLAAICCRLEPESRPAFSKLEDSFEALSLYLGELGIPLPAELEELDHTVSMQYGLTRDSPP
# [15] = target: Platelet-derived growth factor receptor alpha (Homo sapiens) (UniProt P16234); assay: Inhibition of PDGFRalpha (unknown origin) assessed as remaining activity at 1 uM by Kinome scan method relative to control
# In short: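 KINOMEscan active-site competition binding assay at 1 μM against 468 kinases. Ctrl% = (test − positive control)/(negative control DMSO − positive control) × 100; lower values mean tighter binding.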
# [16] = target: Serine/threonine-protein kinase Nek4 (Homo sapiens) (UniProt P51957); assay: Inhibition of NEK4 (unknown origin) assessed as remaining activity at 1 uM by Kinome scan method relative to control
# Sequence of Serine/threonine-protein kinase Nek4 (Homo sapiens) (P51957 whole entry, looked up): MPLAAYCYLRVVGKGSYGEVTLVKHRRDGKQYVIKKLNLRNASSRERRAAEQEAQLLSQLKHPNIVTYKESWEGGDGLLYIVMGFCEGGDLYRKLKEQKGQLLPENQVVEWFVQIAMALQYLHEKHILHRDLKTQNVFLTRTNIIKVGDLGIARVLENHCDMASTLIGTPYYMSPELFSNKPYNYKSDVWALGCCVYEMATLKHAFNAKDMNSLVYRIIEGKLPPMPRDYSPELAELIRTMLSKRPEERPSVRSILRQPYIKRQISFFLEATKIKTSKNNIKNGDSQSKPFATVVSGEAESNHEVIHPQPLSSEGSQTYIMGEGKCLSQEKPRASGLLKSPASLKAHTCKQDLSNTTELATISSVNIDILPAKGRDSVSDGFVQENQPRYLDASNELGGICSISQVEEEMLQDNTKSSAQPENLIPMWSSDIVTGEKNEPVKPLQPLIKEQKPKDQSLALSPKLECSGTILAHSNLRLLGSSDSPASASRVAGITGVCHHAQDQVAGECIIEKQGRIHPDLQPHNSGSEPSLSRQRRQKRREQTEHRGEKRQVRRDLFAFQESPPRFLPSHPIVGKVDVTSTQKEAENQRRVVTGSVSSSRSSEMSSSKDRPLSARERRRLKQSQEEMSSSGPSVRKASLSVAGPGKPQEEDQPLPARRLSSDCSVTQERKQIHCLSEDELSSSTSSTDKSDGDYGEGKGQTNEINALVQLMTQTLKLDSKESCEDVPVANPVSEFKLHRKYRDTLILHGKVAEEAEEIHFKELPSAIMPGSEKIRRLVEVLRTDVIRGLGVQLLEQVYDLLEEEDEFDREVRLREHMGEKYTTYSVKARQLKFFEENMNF
# [17] = system: Tyrosine-protein kinase ABL1 (Homo sapiens), P00519 [H396P]; assay: Inhibition of ABL1 H396P mutant (unknown origin) assessed as remaining activity at 1 uM by Kinome scan method relative to control; in short: as §1
# [18] = system: Receptor-type tyrosine-protein kinase FLT3 (Homo sapiens), P36888 [UNDEFINED MUTATION]; assay: Inhibition of FLT3 […]/F691L mutant (unknown origin) assessed as remaining activity at 1 uM by Kinome scan method relative to control
# [19] = target: Phosphorylase b kinase gamma catalytic chain, liver/testis isoform (Homo sapiens) (UniProt P15735); assay: Inhibition of PHKG2 (unknown origin) assessed as remaining activity at 1 uM by Kinome scan method relative to control
# Sequence of Phosphorylase b kinase gamma catalytic chain, liver/testis isoform (Homo sapiens) (P15735 whole entry, canonical isoform): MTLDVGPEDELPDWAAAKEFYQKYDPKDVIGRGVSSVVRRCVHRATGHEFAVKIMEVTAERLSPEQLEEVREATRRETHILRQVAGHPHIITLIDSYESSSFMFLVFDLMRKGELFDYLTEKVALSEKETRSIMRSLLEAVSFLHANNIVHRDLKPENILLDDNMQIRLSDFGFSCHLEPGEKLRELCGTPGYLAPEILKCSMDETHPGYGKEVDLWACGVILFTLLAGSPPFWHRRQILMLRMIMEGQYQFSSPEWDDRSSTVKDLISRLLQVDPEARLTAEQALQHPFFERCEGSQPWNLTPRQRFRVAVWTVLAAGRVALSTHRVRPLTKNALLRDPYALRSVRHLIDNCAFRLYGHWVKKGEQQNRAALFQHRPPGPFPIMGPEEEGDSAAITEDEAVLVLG
# [20] = target: Bone morphogenetic protein receptor type-1B (Homo sapiens) (UniProt O00238); assay: Inhibition of BMPR1B (unknown origin) assessed as remaining activity at 1 uM by Kinome scan method relative to control; in short: as §1
# Sequence of Bone morphogenetic protein receptor type-1B (Homo sapiens) (O00238 whole entry): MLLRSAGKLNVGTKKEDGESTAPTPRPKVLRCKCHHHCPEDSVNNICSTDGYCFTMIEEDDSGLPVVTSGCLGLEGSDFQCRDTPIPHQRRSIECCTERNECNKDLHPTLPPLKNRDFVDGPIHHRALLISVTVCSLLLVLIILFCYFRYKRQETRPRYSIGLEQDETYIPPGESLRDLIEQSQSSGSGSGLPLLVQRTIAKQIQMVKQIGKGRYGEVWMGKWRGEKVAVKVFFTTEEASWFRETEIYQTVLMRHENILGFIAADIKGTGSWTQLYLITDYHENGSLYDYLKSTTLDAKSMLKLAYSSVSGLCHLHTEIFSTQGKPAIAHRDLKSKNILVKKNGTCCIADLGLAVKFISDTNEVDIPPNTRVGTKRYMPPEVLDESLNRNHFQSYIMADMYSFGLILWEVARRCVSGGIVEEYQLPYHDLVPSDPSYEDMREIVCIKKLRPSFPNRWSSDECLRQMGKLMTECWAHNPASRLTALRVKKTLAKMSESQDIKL
# [21] = system: Epidermal growth factor receptor (Homo sapiens), P00533 [L861Q]; assay: Inhibition of EGFR L861Q mutant (unknown origin) assessed as remaining activity at 1 uM by Kinome scan method relative to control
# [22] = target: NUAK family SNF1-like kinase 1 (Homo sapiens) (UniProt O60285); assay: Inhibition of ARK5 (unknown origin) assessed as remaining activity at 1 uM by Kinome scan method relative to control; in short: as §1
# [23] = target: Calcium/calmodulin-dependent protein kinase kinase 2 (Homo sapiens) (UniProt Q96RR4); assay: Inhibition of CAMKK2 (unknown origin) assessed as remaining activity at 1 uM by Kinome scan method relative to control
# In short: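 Active-site-dependent competition-binding profiling (KINOMEscan) at 1 μM against a 468-kinase panel; compound supplied from a 10 mM DMSO stock. Read-out is ctrl% = (test signal − positive control signal)/(negative control signal − positive control signal) × 100. DMSO is the negative control (100%) and a control compound the positive control (0%). Lower ctrl% means tighter binding.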
smiles,measurement,setting,value
CN1C(=O)c2sccc2N(C)c2nc(Nc3ccc(S(N)(=O)=O)cc3)ncc21,Activity,[1],96%
same,Activity,[2],87%
same,Activity,[3],100%
same,Activity,[4],96%
same,Activity,[5],41%
same,Activity,[6],39%
same,Activity,[7],8%
same,Kd,[8],100 nM
same,Activity,[9],91%
same,Activity,[10],61%
same,Activity,[11],92%
same,Activity,[12],71%
same,Activity,[13],Non-Toxic
same,Activity,[14],100%
same,Activity,[15],89%
same,Activity,[16],94%
same,Activity,[17],11%
same,Activity,[18],26%
same,Activity,[19],100%
same,Activity,[20],26%
same,Activity,[21],64%
same,Activity,[22],96%
same,Activity,[23],84%
